# Experimental data pooled from the literature.
Compound,tested on,effect on,method,concentration,time,measurement,result
CC1(C)S[C@@H]2[C@H](NC(=O)[C@H](N)c3ccccc3)C(=O)N2[C@H]1C(=O)O,Haemophilus influenzae,microbial growth,,,,MIC90,128 µg/mL
COc1ccc2c(c1OC)C(=O)O[C@@H]2[C@H]1c2c(cc3c(c2OC)OCO3)CCN1C,FaDu,cell growth or viability,,,72 h,IC50,15200 nM
O=C(O)c1ccc(CN2CCC(CN[C@@H]3C[C@H]3c3ccccc3)CC2)cc1,TF-1a,cell growth or viability,resazurin,,96 h,EC50,76.4 nM
CC(=O)Nc1cccc(-n2c(=O)n(C3CC3)c(=O)c3c(Nc4ccc(I)cc4F)n(C)c(=O)c(C)c32)c1,SW-620,cell growth or viability,resazurin,1.56 nM,72 h,viability,56.3%
C/C(=N\NC(=O)c1cccc(S(=O)(=O)N2CCN(C)CC2)c1)c1cc(Cl)ccc1O,TF-1a,cell growth or viability,resazurin,,96 h,EC50,1260 nM
COc1cc(Nc2nccc(-c3cnn4nc(OC)ccc34)n2)cc(C(F)(F)F)c1,SK-MEL3,cell growth or viability,ATP luminescence,,,IC50,1600 nM
O=C(Cc1c[nH]c2ccccc12)Nc1ccc(F)c(F)c1,,DPPH scavenging,,,,IC50,1420 nM
O=C1O[C@H]([C@@H](O)CO)C(O)=C1O,,DPPH scavenging,,,,IC50,3.6 µg/mL
CCc1ccc(NC(=O)Cc2c[nH]c3ccccc23)cc1,,DPPH scavenging,,,,IC50,1920 nM
CC(C)C[C@H](NC(=O)[C@H](Cc1ccccc1)NC(=O)c1cnccn1)B(O)O,J82,cell growth or viability,ATP luminescence,,,IC50,10 nM
O=C(O)c1cn(C2CC2)c2cc(N3CCNCC3)c(F)cc2c1=O,Haemophilus influenzae,microbial growth,,,,MIC90,0.03 µg/mL
